From ChEMBL document CHEMBL1138785, “Stereoselective synthesis of sugar-modified enyne analogues of adenosine and uridine. Interaction with S-adenosyl-L-homocysteine hydrolase and antiviral and cytotoxic effects” (J Med Chem, 2004)

Experiments:
Cytomegalovirus [1] = assay: Activity against CMV (AD-169 strain) was determined; format: functional, organism-based; conditions: Human betaherpesvirus 5
In short: (§1)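 Human embryonic lung (HEL) cell cultures infected with human cytomegalovirus, AD-169 or Davis strain. The read-out is the 50% effective concentration (EC50). Cytotoxicity was measured in the same cells as the 50% cytotoxic concentration (CC50).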

Adenosylhomocysteinase [2] = molecular target: T1, Adenosylhomocysteinase (Homo sapiens, UniProt P23526)
Target sequence in this assay (P23526 2-432 limits assumed): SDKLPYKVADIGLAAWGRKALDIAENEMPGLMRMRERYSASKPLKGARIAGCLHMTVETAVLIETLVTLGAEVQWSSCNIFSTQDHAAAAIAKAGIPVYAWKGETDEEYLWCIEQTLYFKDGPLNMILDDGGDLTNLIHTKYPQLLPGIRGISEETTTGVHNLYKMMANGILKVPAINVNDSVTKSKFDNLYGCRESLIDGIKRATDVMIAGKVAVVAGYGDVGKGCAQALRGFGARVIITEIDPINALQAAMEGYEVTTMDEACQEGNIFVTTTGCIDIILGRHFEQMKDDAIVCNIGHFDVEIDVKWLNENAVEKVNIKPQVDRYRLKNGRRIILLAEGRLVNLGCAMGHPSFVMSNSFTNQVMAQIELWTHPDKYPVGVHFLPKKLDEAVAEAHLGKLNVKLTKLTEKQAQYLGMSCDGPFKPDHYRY

HeLa [3] = assay: Minimum inhibitory concentration required to inhibit respiratory syncytial virus; format: functional; conditions: Homo sapiens
In short: (§2)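 HeLa cell cultures infected with vesicular stomatitis virus, Coxsackie B4 virus or respiratory syncytial virus. The read-out is the minimum inhibitory concentration (MIC), with compounds tested up to 100 or 700 μM.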

Adenosylhomocysteinase [4] = molecular target: T1, Adenosylhomocysteinase; assay: Inhibition of recombinant Placental Adenosylhomocysteinase
Target sequence in this assay (P23526 whole entry): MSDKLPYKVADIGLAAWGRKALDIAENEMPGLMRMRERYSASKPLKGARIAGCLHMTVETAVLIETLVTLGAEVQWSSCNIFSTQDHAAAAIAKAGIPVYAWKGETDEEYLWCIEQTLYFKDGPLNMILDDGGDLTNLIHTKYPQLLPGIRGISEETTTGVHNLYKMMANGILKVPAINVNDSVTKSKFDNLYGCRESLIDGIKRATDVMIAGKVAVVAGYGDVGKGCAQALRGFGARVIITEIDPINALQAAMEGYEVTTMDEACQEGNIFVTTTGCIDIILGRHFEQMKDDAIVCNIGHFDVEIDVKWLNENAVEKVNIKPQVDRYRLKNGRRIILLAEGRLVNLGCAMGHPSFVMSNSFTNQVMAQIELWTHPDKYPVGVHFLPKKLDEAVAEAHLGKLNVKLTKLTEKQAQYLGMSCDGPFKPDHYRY

HeLa [5] = assay: Minimum inhibitory concentration required to inhibit vesicular stomatitis virus; format: functional; conditions: Homo sapiens; in short: as §2
Cytomegalovirus [6] = assay: Activity against CMV (Davis strain) was determined; format: functional, organism-based; conditions: Human betaherpesvirus 5; in short: as §1
[7] = Minimum cytotoxic concentration was determined; conditions: human
In short: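 Human embryonic lung (HEL) cell cultures, run alongside the CMV (AD-169, Davis) and VZV (OKA, 07/1) antiviral tests. Minimum cytotoxic concentration is the lowest compound level that causes cytotoxicity.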

HeLa [8] = assay: Minimum inhibitory concentration required to inhibit Coxsackie B4 virus; format: functional; conditions: Homo sapiens; in short: as §2
MT4 = assay: Ratio of cytotoxicity to antiviral activity was determined; format: functional, Homo sapiens
In short: (§3)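 MT-4 cells infected with HIV-1 (strain IIIB) or HIV-2 (strain ROD), with viability read by MTT. The read-out is the 50% inhibitory concentration (IC50). CC50 was measured in MT-4 cells, and the selectivity index was calculated as CC50/IC50.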

[9] = tested on: Human immunodeficiency virus 1; assay: Inhibition concentration required to inhibit HIV-1 was determined by MT-4/MTT assay; format: functional, organism-based; in short: as §3
Adenosylhomocysteinase [10] = molecular target: T1, Adenosylhomocysteinase; assay: Inhibition of recombinant human placental AdoHcy hydrolase
In short: (§4)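 Recombinant enzyme (2.5 μg) preincubated with inhibitor at 0–200 μM for 0–20 min at 37 °C in 50 mM potassium phosphate, pH 7.2, 1 mM EDTA. Residual synthetic-direction activity was measured with 1 mM Ado and 1 mM Hcy for 1 min at 37 °C, stopped with HClO4, and AdoHcy quantified by reversed-phase HPLC at 258 nm. Ki and kinact came from fitting kobs = kinact[I]/(Ki+[I]).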
Target sequence in this assay (P23526 whole entry): as above

[11] = tested on: Human immunodeficiency virus 1; assay: Inhibition concentration required to inhibit HIV-IIIB was determined by MT-4/MTT assay; format: functional, organism-based; in short: as §3
[12] = tested on: Human immunodeficiency virus 2; assay: Inhibition concentration required to inhibit HIV-2 was determined by MT-4/MTT assay; format: functional, organism-based; in short: as §3
[13] = tested on: Human immunodeficiency virus 2; assay: Inhibition concentration required to inhibit ROD strain was determined by MT-4/MTT assay; format: functional, organism-based; in short: as §3
Adenosylhomocysteinase [14] = molecular target: T1, Adenosylhomocysteinase; assay: Rate at which the compound inactivates human placental AdoHcy hydrolase enzyme was determined; format: functional; in short: as §4
Target sequence in this assay (P23526 2-432 limits assumed): as the sequence (P23526 2-432 limits assumed) above

Which results are given for `C#C/C=C/[C@H]1OC(n2cnc3c(N)ncnc32)[C@H](O)[C@@H]1O` (some centres not stated)?
EC50 (Cytomegalovirus [1]): 50 µM; K inact (Adenosylhomocysteinase [2]): 2.57 min⁻¹; MIC (HeLa [3]): > 100 µM; Ki (Adenosylhomocysteinase [4]): 550 nM; MIC (HeLa [5]): > 100 µM; EC50 (Cytomegalovirus [6]): 30 µM; MCC [7]: ≥ 350 µM; MIC (HeLa [8]): > 100 µM

With `C#C/C=C\[C@H]1OC(n2ccc(=O)[nH]c2=O)[C@H](O)[C@@H]1O` (some centres not stated) as the compound, how does the MIC (HeLa [3]) read?
Its MIC is greater than 100 µM.

What about the MIC (HeLa [5]) of the same compound?
The MIC was greater than 100 µM.

And the CC50/IC50 (MT4)?
Its CC50/IC50 is 7.

What about the MCC [7] of the same compound?
Its MCC is no less than 350 µM.

What about the MIC (HeLa [8]) of the same compound?
The MIC was greater than 100 µM.

Which MCC [7] does the source give for `CCOC(=O)/C=C\C#C[C@H]1OC(n2cnc3c(N)ncnc32)[C@H](O)[C@@H]1O` (some centres not stated) here?
The MCC was no less than 11 µM.

Which results are given for `C#C/C=C/[C@H]1OC(n2ccc(=O)[nH]c2=O)[C@H](O)[C@@H]1O` (some centres not stated)?
MIC (HeLa [3]): > 700 µM; MIC (HeLa [5]): > 700 µM; MCC [7]: ≥ 350 µM; MIC (HeLa [8]): > 700 µM

With `Nc1ncnc2c1ncn2C1O[C@H](/C=C/C#CI)[C@@H](O)[C@H]1O` (some centres not stated) as the compound, how does the IC50 [9] read?
The IC50 was 1100 nM.

And the Ki (Adenosylhomocysteinase [10])?
Its Ki is 118 µM.

What about the IC50 [11] of the same compound?
The IC50 was 1100 nM.

And the IC50 [12]?
The IC50 was 1100 nM.

And the MIC (HeLa [3])?
The MIC was greater than 100 µM.

And the MIC (HeLa [5])?
Its MIC is greater than 100 µM.

What about the CC50/IC50 (MT4) of the same compound?
Its CC50/IC50 is 7.

And the MCC [7]?
The MCC was no less than 50 µM.

What about the MIC (HeLa [8]) of the same compound?
Its MIC is greater than 100 µM.

What about the IC50 [13] of the same compound?
The IC50 was 1100 nM.

What about the K inact (Adenosylhomocysteinase [14]) of the same compound?
Its K inact is 1.49 min⁻¹.

What does the source list for `C#C/C=C\[C@H]1OC(n2cnc3c(N)ncnc32)[C@H](O)[C@@H]1O` (some centres not stated)?
MIC (HeLa [3]): > 700 µM; MIC (HeLa [5]): > 700 µM; MCC [7]: ≥ 350 µM; MIC (HeLa [8]): > 700 µM

What does the source list for `O=c1ccn(C2O[C@H](/C=C/C#CI)[C@@H](O)[C@H]2O)c(=O)[nH]1` (some centres not stated)?
IC50 [9]: 1800 nM; IC50 [11]: 1800 nM; IC50 [12]: 1800 nM; MIC (HeLa [3]): > 100 µM; MIC (HeLa [5]): > 100 µM; CC50/IC50 (MT4): 3; MCC [7]: ≥ 50 µM; MIC (HeLa [8]): > 100 µM; IC50 [13]: 1800 nM
